Compounds with a hit are over-represented: about 2.1% of the library has one in this group of screens.
MT stabilizer – microtubule stabilizers in HeLa cells, primary screen, imaging, high-content imaging; hit rate 0.83% among 200,000; HeLa tubulin immunostaining HCS, 24 h; share of cells brighter than vehicle mean+2SD; % tubulin-high responders, % at 10 µM;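 active = plate Z-score above 3 for both tubulin-high and condensed-nucleus cell shares, with cell loss under 80%, at 10 µM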;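 note: anti alpha tubulin signal scored within the nucleus-defined area of each cell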
bCat nuc transl – modulators of beta-catenin nuclear translocation, primary screen, imaging, HeLa cells, immunofluorescence, high-content; hit rate 0.3% among 190,000; nuclear translocation activity, % at 5 µM; AID 1665, 2009;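 active = nuclear translocation activity above 50% at 5 µM, with a well cell count of 50 or more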;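 note: per-cell ratio of nuclear to cytoplasmic median beta-catenin stain intensity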
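System: HeLa cells, endogenous beta-catenin; compound dosing: 5 µM primary single dose, 0.1% DMSO, 0.02–20 µM confirmation series; incubation: 24 h compound exposure at 37°C, 5% CO2; signal: beta-catenin immunofluorescence imaging with DAPI; evaluation: % activation, nuclear-to-cytoplasmic median beta-catenin signal ratio per cell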
Dynein cargo inh – inhibitors of GR-EGFP nuclear translocation, primary screen, dynein cargo transport inhibitor project, imaging, high-content, 3617.4 mouse cells; test concentration mostly 20 µM; stimulated with dexamethasone, 1 µM; active compounds read low; z-score, hits read low; hit rate 0.47% among 220,000;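 active = plate z-score of nuclear minus cytoplasmic receptor signal below a set negative limit, without overly bright fluorescence or cell loss, cut at about -3.5 in these data, passing the limit was not always enough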;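 note: z-score of nuclear minus cytoplasmic ring GR-EGFP intensity difference per well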
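Schedule: 48 h induction, then 1 h compound, then 30 min agonist, 37 °C. Buffer or medium: tetracycline-free induction medium containing charcoal-stripped FBS. Reagent: 1.0 µM final dexamethasone stimulus. Evaluation: nuclear versus cytoplasmic GR-EGFP signal, averaged per well. Signal: high-content fluorescence imaging after fixation.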
Hsp70 activator – Hsp70 transcriptional activators, primary screen, cell-based, HeLa, Hsp70 promoter luciferase, luminescence, 10 µM; HeLa Hsp70 promoter luciferase reporter; scaled: vehicle 0, proteasome-inhibitor control 100%; activation, % at 10 µM; hit rate 0.04% among 200,000;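 active = activation above the mean across all tested compounds plus 3 SD, cutoff set per campaign, cut at about 5.5% in these data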
Autophagy HCS – autophagy modulators in MEF cells, primary screen, imaging, high-content, MEF GFP-LC3 | MEF GFP-LC3 puncta imaging; test concentration mostly 10 µM | calls only at 10 µM (by protocol) | hit rate 0.98% among 190,000;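 active = percentage of spot-positive cells more than 3 SD above its plate mean, without a fluorescence outlier flag or 80% toxicity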
Each line names hits and unclear results; the compound was inactive in the other large screens.

COc1ccc(Cl)cc1NC(=O)CN(C)CC(=O)Nc1ccccc1N1CCOCC1	MT stabilizer 22.1, bCat nuc transl 85.5
CCOc1ccc(NC(=O)c2ccco2)c([N+](=O)[O-])c1	MT stabilizer 11.6
COc1ccc(CNCCc2ccc(Cl)cc2)cc1OCc1ccccc1	Autophagy HCS active
Cc1ccc(Nc2c(N)c(=O)oc3ccccc23)cc1	MT stabilizer 29.7, Autophagy HCS active
CCOC(=O)c1cc2c(N)c(C(=O)c3cc(C#N)c(SC)nc3C)sc2nc1C	Autophagy HCS active
Clc1nc(-c2cccnc2)nc2scc(-c3ccccc3)c12	none
CCc1ccc(NSc2ccccc2[N+](=O)[O-])cc1	MT stabilizer 46
CCc1nc(NCCO)c(C#N)c2c1CSC(C)(C)C2	none (no result: MT stabilizer, Hsp70 activator, Autophagy HCS)
N=c1n(CCN2CCCCC2)c2ccccc2n1CC(O)c1ccc(Cl)c(Cl)c1 (stereo not drawn)	Autophagy HCS active
COc1cccc(/C=N/n2c(-c3n[nH]c4c3CCC4)n[nH]c2=S)c1OC	none (no result: MT stabilizer, Hsp70 activator, Autophagy HCS)
COc1cccc(NC(=O)CSC2=C(C#N)C(c3ccco3)C3=C(CCCC3=O)N2)c1 (stereo not drawn)	Autophagy HCS active
Cc1ccc(C)c(N2CCN(C(=O)C34CC5CC(C3)CC(n3nnc(C)n3)(C5)C4)CC2)c1	none (no result: MT stabilizer, Hsp70 activator, Autophagy HCS)
CC1CCN(S(=O)(=O)N2CCC(C(=O)NCc3cccs3)CC2)CC1	Autophagy HCS active
Cc1ccccc1C1C2=C(Nc3[nH]n(-c4ccccc4)c(=O)c31)c1ccccc1C2=O (stereo not drawn)	none
ClCC1CN(Cc2ccccc2Cl)CCO1 (stereo not drawn)	none
Nc1c(C(=O)Nc2ccc(S(=O)(=O)N3CCCC3)cc2)sc2nc3ccc(OC(F)(F)F)cc3cc12	Autophagy HCS active
CCOC(=O)c1c2ccc(OCC(=O)N/N=C/c3ccc(C)cc3)cc2n2ccccc12	Autophagy HCS active
CN(C)c1ccc(/C=N/NC(=O)c2ccccc2)cc1	MT stabilizer 14
CC(Cc1ccccc1)C(=O)Nc1ccccc1 (stereo not drawn)	none
COC(=O)CSC1=C(C#N)C(c2ccsc2)CC(=O)N1 (stereo not drawn)	MT stabilizer 45
CCOC(=O)C1=C(C)NC(C)=C(C(=O)OCC)C1c1cc2ccc(C)cc2[nH]c1=O	MT stabilizer 45 (no result: bCat nuc transl)
CC(NC(=O)CCl)c1ccccc1Br (stereo not drawn)	none (no result: MT stabilizer, Hsp70 activator, Autophagy HCS)
COc1ccc(N2CCN(c3ncnc4c3[nH]c3ccccc34)CC2)cc1	none
O=C1NC(c2ccc(Cl)cc2)Nc2ccccc21 (stereo not drawn)	MT stabilizer 22.3
COc1nc(-c2cnccn2)sc1C	none
O=C(CSc1ccc(-c2ccccc2)nn1)c1cccs1	Autophagy HCS active
COCc1cc(=O)[nH]c(Nc2nc3ccc(C)cc3o2)n1	Autophagy HCS active
CCOc1cc(C(=O)Nc2cnccn2)cc(OCC)c1OCC	MT stabilizer 38.0
CC(=O)C1=C(C)NC(SCC(=O)c2ccc(-c3ccccc3)cc2)=C(C#N)C1c1cccnc1 (stereo not drawn)	Autophagy HCS active
Nc1cc2c(cc1C(=O)c1ccccc1F)OCCO2	none
O=C(/C=C/c1ccc(Br)cc1)c1ccco1	none
Fc1ccccc1-c1nc(NCCCN2CCOCC2)c2ccccc2n1	none
Cc1nnc(SCC(=O)N(C)C2CCS(=O)(=O)C2)n1Cc1ccccc1 (stereo not drawn)	none
CCOC(=O)C1CCCN(Cc2cn[nH]c2-c2ccc(F)cc2F)C1 (stereo not drawn)	Autophagy HCS active
CCN(CC)c1ccc(/C=C2\CCC(/C=C(\C#N)C(=O)Nc3ccccc3F)=C2N2CCOCC2)cc1	none
COc1ccc(-c2cc(C(F)F)n3ncc(C(=O)Nc4cc(C)on4)c3n2)cc1	none
COc1cccc(C2CC(c3c(F)cccc3Cl)n3nc(N)nc3N2)c1 (stereo not drawn)	Autophagy HCS active
O=C(Nc1ccc2oc(=O)ccc2c1)c1cc2ccccc2o1	none
